# What was measured:
# [1] = Safety/tolerability, B7991002 multiple-ascending dose study; assay type: in vivo, human; conditions: doses up to 360 mg q.d. for up to 14 days, healthy young and elderly subjects
# How it was run: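 Healthy subjects aged 18–55 and elderly subjects aged 65–85 took oral doses once daily for 14 days, with about 10 per cohort and placebo control. Dosing was fasted on days 1, 7 and 14, otherwise >1 h from breakfast. Investigators recorded adverse events with severity and causality, plus laboratory tests, physical examinations, ECG monitoring and vital signs.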
# [2] = Plasma pharmacokinetics, B7991001 single-ascending dose incl. food effect; assay type: in vivo, human; conditions: 120 mg fed vs fasted
# [3] = Plasma and CSF pharmacokinetics, B7991002 multiple dose; assay type: in vivo, human; conditions: for PF-06648671 concentration in CSF, mean: day 14, nonelderly
# CSF Aβ42 = test: PK/PD indirect-response model, CSF Aβ42; assay type: in vivo, human
# How it was run: (§1)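 Population PK/PD fit in NONMEM (FOCE with interaction) for healthy adults. Inputs: serial CSF via lumbar catheter, 2 h predose to 36 h after one fasted oral 150 or 300 mg dose; single lumbar punctures at baseline and day 14 in 40–360 mg q.d. cohorts. Fixed two-compartment PK gave individual plasma concentrations. Indirect-response model: sigmoid inhibition (Aβ40/42) or stimulation (Aβ37/38) of production, with kout turnover. Fixed placebo-drift terms.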
# CSF Aβ40 [4] = test: PK/PD indirect-response model, CSF Aβ40; assay type: in vivo, human
# How it was run: as §1
# CSF Aβ38 = test: PK/PD indirect-response model, CSF Aβ38; assay type: in vivo, human
# How it was run: as §1
# CSF Aβ37 = test: PK/PD indirect-response model, CSF Aβ37; assay type: in vivo, human
# How it was run: as §1
# plasma Aβ = test: Plasma Aβ levels after single doses; assay type: in vivo, human; conditions: following single doses
# [5] = system: Aβ42, Aβ40, Aβ37 and Aβ38; conditions: cited from earlier work
# Notch = conditions: cell-based assays ref 36; cited from earlier work
# [6] = system: Aβ42 within the brain and CSF; conditions: acute oral administration ref 36; cited from earlier work
# Aβ42 = conditions: cited from earlier work
# CSF Aβ40 [7] = conditions: multiple-ascending doses over 28 days, healthy subjects ref 32; cited from earlier work
# Aβ37 = conditions: cited from earlier work
# Aβ38 = conditions: cited from earlier work
# [8] = multiple-ascending doses over 28 days, healthy subjects ref 32
# [9] = single dosing, healthy subjects ref 33
smiles,measurement,setting,value
"Cc1cn(-c2ccc3n(c2=O)CCN([C@@H](C)[C@@H]2CC[C@H](c4cc(F)c(Cl)cc4C(F)(F)F)O2)C3=O)cn1 [PF-06648671, 2‐[(1S)‐1‐{(2S,5R)‐5‐[4‐chloro‐5‐fluoro‐2‐(trifluoromethyl)phenyl]tetrahydrofuran‐2‐yl}ethyl]‐7‐(4‐methyl‐1H‐imidazol‐1‐yl)‐3,4‐dihydro‐2H‐pyrido[1,2‐a]pyrazine‐1,6‐dione]",Safety profile,[1],good safety profile
same,Delay of median Tmax with food,[2],3 h
same,"PF-06648671 concentration in CSF, mean","[3]; 40 mg q.d., CV 81%",3.49 ng/mL
same,"PF-06648671 concentration in CSF, mean","[3]; 360 mg q.d., CV 31%",27.85 ng/mL
same,CSF penetration,[3]; CSF:plasma ratio at day 14 about equal to unbound fraction,excellent CSF penetration
same,Predicted reduction in CSF Aβ42 levels,CSF Aβ42; 75 mg,50%
same,Predicted reduction in CSF Aβ42 levels,CSF Aβ42; 300 mg,65%
same,IC50,"CSF Aβ42; Homo sapiens, read-out: IC50, plasma concentration at half Imax, Aβ42",0.421 µg/mL
same,"Imax, maximum inhibition achievable, Aβ42",CSF Aβ42; PK/PD model estimate,0.744
same,"k out, first-order turnover constant of Aβ42",CSF Aβ42; PK/PD model estimate,0.121 h⁻¹
same,Dose predicted to achieve an average 50% reduction in CSF Aβ42,"CSF Aβ42; steady state, PK/PD model",75 mg q.d.
same,IC50,"CSF Aβ40 [4]; Homo sapiens, read-out: IC50, plasma concentration at half Imax, Aβ40",1.23 µg/mL
same,"Imax, maximum inhibition achievable, Aβ40",CSF Aβ40 [4]; PK/PD model estimate,0.725
same,"k out, first-order turnover constant of Aβ40",CSF Aβ40 [4]; PK/PD model estimate,0.0835 h⁻¹
same,Dose predicted to achieve an average 50% reduction in CSF Aβ40,"CSF Aβ40 [4]; steady state, PK/PD model",250 mg q.d.
same,EC50,"CSF Aβ38; Homo sapiens, read-out: EC50, plasma concentration at half Emax, Aβ38",1.77 µg/mL
same,"k out, first-order turnover constant of Aβ38",CSF Aβ38; PK/PD model estimate,0.144 h⁻¹
same,"Emax, maximum response achievable, Aβ38","CSF Aβ38; PK/PD model estimate, large uncertainty",0.869
same,EC50,"CSF Aβ37; Homo sapiens, read-out: EC50, plasma concentration at half Emax, Aβ37",1.28 µg/mL
same,"Emax, maximum response achievable, Aβ37",CSF Aβ37; PK/PD model estimate,5.63
same,"k out, first-order turnover constant of Aβ37",CSF Aβ37; PK/PD model estimate,0.0964 h⁻¹
same,Predicted increase in CSF Aβ37,"CSF Aβ37; steady state, within simulated dose ranges",≤ 500%
same,Rebound effect of plasma Aβ levels over baseline,plasma Aβ,no rebound effect of plasma Aβ levels over baseline was observed
same,Effect on Aβ species in cell-based assays,[5],"reduced Aβ42 and Aβ40, with concomitant increases in Aβ37 and Aβ38"
same,Effect on cleavage of Notch or other substrates,Notch,without inhibiting the cleavage of Notch or other substrates
same,Effect on Aβ42 in animals,[6],reduced Aβ42 within the brain and CSF
COc1nc(/C=C/c2nc3n(n2)CCC[C@H]3c2ccccc2C(F)(F)F)ccc1-n1cnc(C)c1 [E2212],Decrease in Aβ42 AUC0–24 hours values,Aβ42; single-ascending doses ref 35,up to 44.1%
CNc1nc(Nc2ccc(-n3cnc(C)n3)c(OC)c2)nc2c1CC[C@H]2c1ccc(F)cc1 [BMS‐932481],Decrease in CSF Aβ42,Aβ42; [8],up to 77%
same,Decrease in Aβ42,Aβ42; [9],up to 50%
same,Decrease in CSF Aβ40,CSF Aβ40 [7],≤ 74%
same,Increase in CSF Aβ37,Aβ37; [8],up to 545%
same,Increase in Aβ37,Aβ37; [9],up to 12 fold
same,Increase in CSF Aβ38,Aβ38; [8],≤ 69%
same,Increase in Aβ38,Aβ38; [9],≤ 2 fold

# Source: article PMC6977340 (Clinical Pharmacology and Therapeutics, 2019)
